Activity calls are given as the source filed them. The calls are words filed in the database; no cut-off is given here.
Tests used:
Monoglyceride lipase = biological target: T1, Monoglyceride lipase (Homo sapiens, UniProt Q99685); test: Inhibition of MAGL in human U937 cells using 2-OG containing […] as substrate preincubated for 30 mins followed by substrate addition and measured after 15 mins by liquid scintillation spectroscopic method; format: cell-based
T1 sequence (Q99685 whole entry): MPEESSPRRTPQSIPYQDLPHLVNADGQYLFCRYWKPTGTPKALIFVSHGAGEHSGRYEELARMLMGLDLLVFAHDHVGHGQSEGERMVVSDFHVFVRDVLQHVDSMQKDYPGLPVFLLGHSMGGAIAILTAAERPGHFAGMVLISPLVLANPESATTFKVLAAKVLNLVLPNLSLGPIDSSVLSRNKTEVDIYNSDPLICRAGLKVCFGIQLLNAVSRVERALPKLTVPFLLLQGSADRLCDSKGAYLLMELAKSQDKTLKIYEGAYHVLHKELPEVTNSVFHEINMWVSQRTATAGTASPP
How it was run: (§1)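 U937 cell homogenate (100 µg) in 10 mM Tris-HCl, 1 mM EDTA, pH 8, 0.1% fatty acid-free BSA. Compound at 10 µM screening concentration, 30 min at 37 °C. FAAH: 100 nM AEA with 1 nM [³H]AEA tracer. MAGL: 1 µM 2-OG with 1 nM tritiated tracer. Both 15 min at 37 °C, stopped with CHCl₃:MeOH (1:1), aqueous phase counted.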

Cannabinoid receptor 1 [1] = biological target: T2, Cannabinoid receptor 1 (Homo sapiens, UniProt P21554); test: Displacement of [3H]-CP55940 from human CB1 receptor expressed in CHO cell membranes after 90 mins
T2 sequence (P21554 whole entry): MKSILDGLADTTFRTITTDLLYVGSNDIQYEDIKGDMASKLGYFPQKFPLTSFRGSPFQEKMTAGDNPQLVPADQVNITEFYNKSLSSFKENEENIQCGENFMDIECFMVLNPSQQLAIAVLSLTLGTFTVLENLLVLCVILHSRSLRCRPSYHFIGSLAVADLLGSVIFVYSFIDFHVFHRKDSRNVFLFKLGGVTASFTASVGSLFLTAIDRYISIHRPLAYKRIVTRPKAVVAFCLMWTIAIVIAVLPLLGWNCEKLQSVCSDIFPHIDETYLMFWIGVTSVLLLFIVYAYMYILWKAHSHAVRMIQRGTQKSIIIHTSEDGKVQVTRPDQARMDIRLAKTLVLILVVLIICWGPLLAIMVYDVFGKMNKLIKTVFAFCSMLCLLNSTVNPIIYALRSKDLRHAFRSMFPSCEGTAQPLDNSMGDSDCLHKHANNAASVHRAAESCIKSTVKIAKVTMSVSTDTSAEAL

Cannabinoid receptor 2 [2] = biological target: T3, Cannabinoid receptor 2 (Homo sapiens, UniProt P34972); test: Displacement of [3H]-CP55940 from human CB2 receptor expressed in CHO cell membranes after 90 mins
T3 sequence (P34972 whole entry): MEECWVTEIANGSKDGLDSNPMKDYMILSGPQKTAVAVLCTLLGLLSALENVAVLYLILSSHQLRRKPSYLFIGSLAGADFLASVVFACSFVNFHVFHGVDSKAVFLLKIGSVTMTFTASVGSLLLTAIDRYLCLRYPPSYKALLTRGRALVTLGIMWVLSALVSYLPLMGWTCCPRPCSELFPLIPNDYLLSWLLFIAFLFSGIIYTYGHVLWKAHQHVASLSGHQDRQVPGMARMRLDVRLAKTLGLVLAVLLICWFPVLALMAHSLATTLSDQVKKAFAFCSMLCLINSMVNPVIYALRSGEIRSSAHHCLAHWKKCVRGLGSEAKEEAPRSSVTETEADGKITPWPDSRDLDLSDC
How it was run: (§2)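 Membranes expressing hCB1 or hCB2 (stably transfected CHO) in 50 mM Tris-HCl, 2.5 mM EDTA, 5 mM MgCl₂, 0.5% fatty acid-free BSA, pH 7.4. Nonspecific binding with 10 µM […]. GF/B filtration, radioactivity counted, Ki derived. Mean ± SD, at least 3 experiments in triplicate.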

Homo sapiens = species on record: Homo sapiens; test: Selectivity ratio of Ki for human CB1 receptor to Ki for human CB2 receptor
How it was run: as §2, with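 “7.4. Incubated with compound and 0.5 nM [³H]CP55,940 for 90 min at 30 °C.” for “7.4.”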

[3] = biological target: T4, Fatty-acid amide hydrolase 1 (Homo sapiens, UniProt O00519); test: Inhibition of FAAH in human U937 cells using AEA containing [ethanolamine-1-3H]AEA as substrate preincubated for 30 mins followed by substrate addition and measured after 15 mins by liquid scintillation spectroscopic method; format: cell-based; how it was run: as §1
T4 sequence (O00519 whole entry): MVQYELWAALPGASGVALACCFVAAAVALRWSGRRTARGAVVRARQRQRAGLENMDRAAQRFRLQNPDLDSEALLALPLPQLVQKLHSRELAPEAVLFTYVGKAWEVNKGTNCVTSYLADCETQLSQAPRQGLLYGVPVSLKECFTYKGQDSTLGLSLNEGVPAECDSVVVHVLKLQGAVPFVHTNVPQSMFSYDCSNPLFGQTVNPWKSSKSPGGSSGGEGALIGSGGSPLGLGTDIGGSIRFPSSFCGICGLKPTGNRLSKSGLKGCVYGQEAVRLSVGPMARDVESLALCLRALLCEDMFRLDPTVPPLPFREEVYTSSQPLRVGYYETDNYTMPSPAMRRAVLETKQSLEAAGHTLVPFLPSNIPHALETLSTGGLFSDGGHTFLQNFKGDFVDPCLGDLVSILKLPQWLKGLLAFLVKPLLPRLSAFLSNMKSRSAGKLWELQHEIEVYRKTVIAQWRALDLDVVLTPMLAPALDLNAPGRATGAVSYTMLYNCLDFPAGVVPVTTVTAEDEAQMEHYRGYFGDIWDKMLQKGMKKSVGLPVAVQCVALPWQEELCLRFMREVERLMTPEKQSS

[4] = biological target: T5, Monoacylglycerol lipase ABHD6 (Homo sapiens, UniProt Q9BV23); test: Inhibition of human ABHD6 expressed in HEK293 cells using 2-OG as substrate preincubated for 30 mins followed by substrate addition and measured after 5 mins by liquid scintillation spectroscopic method; format: cell-based
T5 sequence (Q9BV23 whole entry): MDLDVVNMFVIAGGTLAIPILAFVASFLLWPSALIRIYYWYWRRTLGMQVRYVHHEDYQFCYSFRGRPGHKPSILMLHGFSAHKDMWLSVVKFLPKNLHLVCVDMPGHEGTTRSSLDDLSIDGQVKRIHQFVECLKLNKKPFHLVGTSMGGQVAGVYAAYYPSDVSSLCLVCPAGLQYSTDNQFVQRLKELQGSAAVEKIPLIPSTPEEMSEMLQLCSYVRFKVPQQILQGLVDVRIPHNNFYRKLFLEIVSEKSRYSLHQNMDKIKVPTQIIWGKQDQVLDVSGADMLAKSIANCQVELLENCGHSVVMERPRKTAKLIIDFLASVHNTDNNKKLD
How it was run: (§3)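 Homogenate (40 µg) of HEK293 cells stably transfected with hABHD6 or hABHD12, compound preincubated 30 min at 37 °C in […], 0.1% BSA, pH 7.6. DMSO vehicle; WWL70 10 µM or THL 20 µM as positive controls. 10 µM 2-OG added for 5 min at 37 °C, stopped with CHCl₃:MeOH. Aqueous phase counted; no-enzyme blanks and non-transfected HEK293 hydrolysis subtracted.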

[5] = biological target: T6, Lysophosphatidylserine lipase ABHD12 (Homo sapiens, UniProt Q8N2K0); test: Inhibition of human ABHD12 expressed in HEK293 cells using 2-OG as substrate preincubated for 30 mins followed by substrate addition and measured after 5 mins by liquid scintillation spectroscopic method; format: cell-based; how it was run: as §3
T6 sequence (Q8N2K0 whole entry): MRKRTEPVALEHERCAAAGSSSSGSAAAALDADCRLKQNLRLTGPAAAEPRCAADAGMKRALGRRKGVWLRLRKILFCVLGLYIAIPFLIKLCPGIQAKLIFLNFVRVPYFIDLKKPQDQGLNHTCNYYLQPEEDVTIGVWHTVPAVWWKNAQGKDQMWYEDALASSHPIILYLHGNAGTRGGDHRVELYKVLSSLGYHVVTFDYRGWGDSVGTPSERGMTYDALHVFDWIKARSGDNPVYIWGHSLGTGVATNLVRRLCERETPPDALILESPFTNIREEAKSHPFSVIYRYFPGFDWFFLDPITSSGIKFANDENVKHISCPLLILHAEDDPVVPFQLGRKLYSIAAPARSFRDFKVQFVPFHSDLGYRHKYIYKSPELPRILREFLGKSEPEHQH

U-937 [6] = test: Inhibition of [ethanolamine-1-3H]AEA/unlabeled AEA uptake in human U937 cells preincubated for 15 mins followed by [ethanolamine-1-3H]AEA/unlabeled AEA addition and measured after 15 mins by scintillation counting method; format: functional, cell-based
How it was run: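 Intact U937 cells (0.5x10⁶ per sample) in RPMI, preincubated with compound for 15 min at 37 °C. Then 1 nM [ethanolamine-1-³H]AEA plus unlabeled AEA (final 100 nM) added for 15 min. Stopped by rapid filtration and ice-cold PBS/1% BSA washes, radioactivity counted. At least three experiments in triplicate, mean ± SD.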

Cannabinoid receptor 2 [7] = biological target: T3, Cannabinoid receptor 2; test: Agonist activity at human CB2 receptor expressed in CHO cell membranes after 90 mins by [35S]GTPgammaS binding assay; format: functional
How it was run: (§4)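 Membranes (5 µg) of hCB2-expressing cells in 50 mM Tris-HCl, 3 mM MgCl₂, 0.2 mM EDTA, 100 mM NaCl, 0.5% fatty acid-free BSA, pH 7.4, with 10 µM GDP and 0.1 nM [³⁵S]GTPγS. Kept on ice, started by vehicle or compound, 90 min at 30 °C. Nonspecific binding with 10 µM GTPγS. Filtered on GF/B, radioactivity counted. At least three experiments in triplicate, mean ± SD.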

Cannabinoid receptor 2 [8] = biological target: T3, Cannabinoid receptor 2; test: Agonist activity at human CB2 receptor expressed in CHO cell membranes after 90 mins by [35S]GTPgammaS binding assay relative to control; format: functional; how it was run: as §4
Cannabinoid receptor 1 [9] = biological target: T2, Cannabinoid receptor 1; test: Agonist activity at human CB1 receptor expressed in CHO cell membranes after 90 mins by [35S]GTPgammaS binding assay; format: functional, cell-based
U-937 [10] = test: Cytotoxicity against human U937 cells assessed as decrease in cell viability at 0.6 to 40 uM after 48 hrs by MTT assay; format: functional, cell-based
How it was run: (§5)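 U251MG (EMEM, 10% FBS) or U937 (RPMI 1640, 10% FBS) cells plated at 4x10³/well for 24h, then exposed to compounds (0–40 µM) for 48 h at 37°C. MTT reduction, formazan read at 595 nm. Viability as % of untreated control. Five independent experiments in triplicate, mean ± SD, ANOVA with Bonferroni.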

U-251 = test: Cytotoxicity against human U251MG cells assessed as decrease in cell viability at 0.6 to 40 uM after 48 hrs by MTT assay; format: functional, cell-based; how it was run: as §5

| SMILES | IC50 (Monoglyceride lipase) [µM] | Ki (Cannabinoid receptor 1 [1]) [µM] | Ki (Cannabinoid receptor 2 [2]) [µM] | Ratio Ki (Homo sapiens) | IC50 [3] [µM] | IC50 [4] [µM] | IC50 [5] [µM] | IC50 (U-937 [6]) [µM] | EC50 (Cannabinoid receptor 2 [7]) [µM] | Emax (Cannabinoid receptor 2 [8]) [%] | EC50 (Cannabinoid receptor 1 [9]) [µM] | Activity (U-937 [10]) | Activity (U-251) |
| --- | --- | --- | --- | --- | --- | --- | --- | --- | --- | --- | --- | --- | --- |
| COc1ccc(-c2cn(Cc3ccc(F)cc3)c(=O)c(C(=O)NC3CCCCCC3)c2-c2ccccc2)cc1 | > 10 | > 10 | > 10 | 2 to 54 | > 10 | > 10 | > 10 | > 10 | – | – | – | – | – |
| COc1ccc(C(=O)c2c(C)n(CCN3CCOCC3)c3cc(I)ccc23)cc1 | – | – | – | – | – | – | – | – | 0.167 | 35 | – | – | – |
| O=C(NC1CCCCCC1)c1c(-c2ccccc2)c(Br)cn(Cc2ccc(F)cc2)c1=O | > 10 | > 10 | 0.437 | 2 to 54 | > 10 | 3 | > 10 | > 10 | 0.316 | 176 | – | – | – |
| CCCCCCC(C)(C)c1ccc([C@@H]2C[C@H](O)CC[C@H]2CCCO)c(O)c1 | – | – | – | – | – | – | – | – | – | 196 | – | – | – |
| COc1ccc(-c2c(Br)cn(Cc3ccc(F)cc3)c(=O)c2C(=O)NC2CCCCCC2)cc1 | > 10 | > 10 | > 10 | 2 to 54 | > 10 | > 10 | > 10 | > 10 | – | – | – | – | – |
| O=C(NC1CCCCCC1)c1c(-c2ccccc2)c(-c2ccccc2)cn(Cc2ccc(F)cc2)c1=O | > 10 | > 10 | > 10 | 2 to 54 | > 10 | > 10 | > 10 | > 10 | – | – | – | – | – |
| Cc1ccn(Cc2ccc(F)cc2)c(=O)c1C(=O)NC1CCCCCC1 | > 10 | 0.0117 | 0.0059 | 2 to 54 | 8.8 | > 10 | > 10 | 1.8 | 0.0019 | 128 | 0.069 | Active | inactive |
| COc1ccc(-c2cc(C(=O)NC3CCCCCC3)c(=O)n(Cc3ccc(F)cc3)c2)cc1 | – | – | – | – | – | – | – | – | – | – | – | Active | inactive |
| O=C(NC1CCCCCC1)c1c(-c2ccccc2)ccn(Cc2ccc(F)cc2)c1=O | > 10 | > 10 | 0.187 | 2 to 54 | > 10 | > 10 | > 10 | > 10 | 0.501 | 134 | – | Active | inactive |
| Cc1ccnc(OCc2ccc(F)cc2)c1C(=O)NC1CCCCCC1 | > 10 | 0.131 | 0.0463 | 2 to 54 | > 10 | > 10 | > 10 | 0.58 | 0.031 | 127 | 0.229 | Active | inactive |
| Cc1c(-c2ccccc2)cn(Cc2ccc(F)cc2)c(=O)c1C(=O)NC1CCCCCC1 | > 10 | 0.0231 | 0.0069 | 2 to 54 | 0.07 | > 10 | 2.5 | – | 0.012 | 39 | 0.237 | Active | inactive |
| COc1ccc(-c2ccn(Cc3ccc(F)cc3)c(=O)c2C(=O)NC2CCCCCC2)cc1 | > 10 | > 10 | > 10 | 2 to 54 | > 10 | > 10 | > 10 | > 10 | – | – | – | – | – |

From ChEMBL document CHEMBL4152271, “Polypharmacological profile of 1,2-dihydro-2-oxo-pyridine-3-carboxamides in the endocannabinoid system” (Eur J Med Chem, 2018)
